Out of some 350,000 compounds screened, about 300 (0.086%) were called active.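 Rule for the calls: active = mean inhibition across replicates of 30% or more, regardless of how many single replicates reach that level; inconclusive = mean under 30% yet at least half of replicates reach 30%; inactive = the rest.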 The list comes from a sample in which actives are over-represented; it also holds similar structures and randomly drawn compounds.

The experiment in a line: blockers of fibronectin fibrillogenesis by fibroblasts – AH1F cells, Alexa488-fibronectin fluorescence, plate reader, primary screen (AID 743247).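 Note: positive control wells lacked labelled fibronectin entirely.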 To be noted: Alexa488-fibronectin deposition fluorescence, overnight, at 12.6 µM, stronger effect = higher value. Put shortly: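 test system = AH1F fibroblasts assembling fluorescent fibronectin matrix | quantity = 10000 AH1F cells per well | buffer or medium = DMEM plus 2% serum, read in PBS | doses = single dose, pinned | incubation = 1 h cell attachment, overnight exposure to compound and label | detection = fluorescence at 485 nm excitation, 525 nm emission | read-out basis = inhibition from reduced deposited-fibronectin fluorescence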
The inhibition is the change of the read-out against control, counted positive when it falls. `CC(=O)N1C[C@@H]2C(c3ccccc3)[C@@H](C1)N2C(=O)NC(C)C` (some centres not stated): the inhibition is -6.49% (inactive). As for `Cc1ccc(Nc2nnc(SC(C)C(=O)NC3CC3)s2)cc1` (configuration not stated), the inhibition was 9.55% (inactive). The value for `CC(C)NC(=O)Nc1cccc2c1O[C@@H](CN(C)C(=O)NC(C)C)[C@@H](C)CN(C)C2=O` was 3.55% (inactive); that for `COc1cccc(C(=O)Nc2ccc3c(c2)OC[C@H](C)NC[C@H](C)[C@H](OC)CN(C)C3=O)c1` was 3.33% (inactive). For the compound `CO[C@H]1CN(C)C(=O)c2cc(NC(=O)NC(C)C)ccc2OC[C@@H](C)NC[C@@H]1C`, the inhibition was -16.2% (inactive). As for `C[C@H]1CCCCO[C@@H](CN(C)C(=O)Nc2ccccc2)[C@@H](C)CN([C@@H](C)CO)C(=O)c2cc(NC(=O)CCC(F)(F)F)ccc2O1`, the inhibition was -5.23% (inactive). Take `COc1cccc(C#Cc2ccc3c(c2)[C@@H]2[C@@H](CCN2S(=O)(=O)c2ccc(C)cc2)[C@@H](CO)N3)c1`: the inhibition is 2.44% (inactive). For the compound `O=C(C[C@H]1C[C@H]2c3cc(NC(=O)CC4CC4)ccc3O[C@H]2[C@H](CO)O1)NCc1cc(F)ccc1F`, the inhibition was -4.07% (inactive). `CC(=O)N(C)C[C@H]1Oc2ncc(C#Cc3ccc(F)cc3)cc2C(=O)N([C@H](C)CO)C[C@@H]1C`: the inhibition was 11.6% (inactive). The value for `O=C(C1CCOCC1)N1CC(=O)N2[C@H](CO)[C@@H](c3ccc(C#CC4CCCC4)cc3)[C@H]2C1` was -4.97% (inactive).

Turning to `COC(=O)C[C@H]1CC[C@@H]2[C@@H](COc3ccc(NC(=O)Nc4ccc(Cl)cc4)cc3C(=O)N2C)O1`, the inhibition is -17.5% (inactive). As for `CNC[C@H]1Oc2ccccc2CC(=O)N(C)C[C@H]1C`, the inhibition is -0.894% (inactive). Consider `O=C(C1CCC1)N1CC2(C1)[C@H](c1ccccc1)[C@H](CO)N2Cc1nccs1`, for which the inhibition was 4.67% (inactive). With `CN1C(=O)c2cc(NC(=O)c3cccs3)ccc2OC[C@H]2O[C@@H](CC(=O)NCC3CC3)CC[C@@H]21`, the inhibition was -3.33% (inactive). Regarding `O=C(NC1=CC(=O)c2ccccc2C1=O)c1ccccc1`, the inhibition is 62.2% (active). Take `O=C(C[C@@H]1CC[C@H](NC(=O)C2CCC2)[C@@H](CO)O1)NC1CCCCC1`: the inhibition was -5.05% (inactive). The value for `C[C@H]1CN([C@@H](C)CO)C(=O)c2cccc(NC(=O)CCCCCC(=O)Nc3ccccc3N)c2O[C@@H]1CN(C)C(=O)NC1CCCCC1` was 17% (inactive); that for `CC(=O)N1[C@H](CNC(=O)CN(C)C)[C@H](c2ccc(C3=CCCC3)cc2)[C@@H]1CO` was 13.6% (inactive); that for `O=C1N[C@H](Cc2ccccc2)COCc2cn(nn2)CC[C@@H]1Cc1ccc(-c2ccccc2)cc1` was 7.74% (inactive).

As for `COc1ccc(NC(=O)N2C[C@H](O)COC[C@H]3O[C@@H](CC(=O)N4CCN(C)CC4)CC[C@@H]32)cc1`, the inhibition is -2.89% (inactive). With `C[C@H]1CN([C@@H](C)CO)C(=O)c2c(c3ccccc3n2C)-c2ccccc2CO[C@@H]1CN(C)CC1CCCCC1`, the inhibition was -4.72% (inactive). On to `O=C(OCc1ccc(-c2ccccc2)cc1)c1cccc(O)c1`, for which the inhibition is 7.52% (inactive). For `CCC(=O)N1CC2(C1)[C@@H](c1ccccc1)[C@H](CO)N2CC1CCOCC1`, the inhibition was -2.08% (inactive).

Turning to `C[C@@H]1CC=CC[C@H](c2ccc(F)cc2)NC(=O)[C@@H](Cc2ccccc2)N(C)C(=O)c2ccccc2O1` (mixture of isomers), the inhibition was 7.06% (inactive). On to `C[C@H](CO)N1C[C@H](C)[C@@H](CN(C)Cc2ccc(Cl)c(Cl)c2)Oc2ccc(NC(=O)Cn3cnnn3)cc2CC1=O`, for which the inhibition is -6.99% (inactive). The value for `O=C(CCN1CCN(C/C=C/c2ccccc2)CC1)Nc1ccccc1Cl` was 15.1% (inactive); that for `O=C(COC(=O)c1ccccc1)Nc1ccccc1Sc1ccccc1` was -7.06% (inactive); that for `COc1ccccc1C#Cc1ccc([C@H]2[C@@H](C#N)N(C(=O)C3CCCCC3)[C@@H]2CO)cc1` was -2.57% (inactive). Turning to `COc1cccc(NC(=O)Nc2ccc3c(c2)OC[C@@H](C)NC[C@@H](C)[C@H](OC)CN(C)C3=O)c1`, the inhibition is -4.31% (inactive). In the case of `COc1ccc(S(=O)(=O)N(C)C[C@@H]2Oc3ccc(NC(=O)Nc4cccc5ccccc45)cc3C(=O)N([C@H](C)CO)C[C@H]2C)cc1`, the inhibition was 9.82% (inactive). Take `O=C(NCc1ccc(F)cc1)[C@@H]1[C@@H](CO)[C@@H]2Cn3c(cccc3=O)[C@@H]2N1C(=O)c1cccnc1`: the inhibition was 12.8% (inactive). Regarding `COc1ccc2c3c(n(C)c2c1)[C@@H](CO)N(Cc1ccncc1)CC31CN(C(=O)Nc2cccc(F)c2)C1`, the inhibition is -9.67% (inactive). The value for `COc1ccc(S(=O)(=O)Nc2ccc3c(c2)C(=O)N(C)C[C@@H](OC)[C@H](C)CN(C(=O)NC(C)C)[C@H](C)CO3)cc1` was 6.84% (inactive); that for `COCC(=O)N(C)C[C@H]1[C@@H](c2ccccc2)[C@H](CO)N1C(=O)Cc1ccncc1` was -3.58% (inactive); that for `O=C(C[C@@H]1CC[C@@H]2[C@H](COC[C@@H](O)CN2C(=O)c2ccccc2F)O1)N1CCOCC1` was -11.5% (inactive). For the compound `CO[C@@H]1CN(C)C(=O)c2cc(NC(=O)C3CC3)ccc2OC[C@H](C)N(C(=O)CN(C)C)C[C@H]1C`, the inhibition is -1.48% (inactive). The value for `C[C@@H]1CN([C@@H](C)CO)C(=O)c2c(c3ccccc3n2C)-c2ccccc2CO[C@H]1CN(C)C(=O)N[C@H](C)c1ccccc1` was -3.56% (inactive).

Regarding `COC(=O)c1nc(NC(=O)c2ccccc2)n[nH]1`, the inhibition was 5.02% (inactive).

Take `CN(C)C(=O)C[C@H]1C[C@H]2c3cc(NC(=O)Nc4ccccc4F)ccc3O[C@H]2[C@@H](CO)O1`: the inhibition was -8.8% (inactive). As to `CN1C(=O)c2cc(NC(=O)Cc3ccccc3)ccc2OC[C@H]2O[C@H](CC(=O)NCc3ccc(Cl)cc3)CC[C@H]21`, the inhibition was 1.06% (inactive).

For the compound `C[C@@H]1CC=CC[C@@H](c2ccccc2)NC(=O)[C@H](C)N(C)C(=O)c2ccccc2O1` (mixture of isomers), the inhibition was -2.82% (inactive).

As for `COc1ccc2c3c([nH]c2c1)[C@@H](CO)N(Cc1ccccc1)CC31CCN(Cc2cncnc2)CC1`, the inhibition is -11.5% (inactive).

These data come from PubChem BioAssay AID743247 (Broad Institute, 2014).
